# Data from ChEMBL document CHEMBL2202977, “Optimization and structure-activity relationships of a series of potent inhibitors of methicillin-resistant Staphylococcus aureus (MRSA) pyruvate kinase as novel antimicrobial agents” (Bioorg Med Chem, 2012).
# Key:
# [1] = molecular target: T1, Pyruvate kinase (Staphylococcus aureus (strain MRSA252), UniProt Q6GG09); assay: Inhibition of methicillin-resistant Staphylococcus aureus 252 pyruvate kinase by LDH assay; set-up: species or system Staphylococcus aureus subsp. aureus MRSA252
# T1 sequence (Q6GG09 whole entry): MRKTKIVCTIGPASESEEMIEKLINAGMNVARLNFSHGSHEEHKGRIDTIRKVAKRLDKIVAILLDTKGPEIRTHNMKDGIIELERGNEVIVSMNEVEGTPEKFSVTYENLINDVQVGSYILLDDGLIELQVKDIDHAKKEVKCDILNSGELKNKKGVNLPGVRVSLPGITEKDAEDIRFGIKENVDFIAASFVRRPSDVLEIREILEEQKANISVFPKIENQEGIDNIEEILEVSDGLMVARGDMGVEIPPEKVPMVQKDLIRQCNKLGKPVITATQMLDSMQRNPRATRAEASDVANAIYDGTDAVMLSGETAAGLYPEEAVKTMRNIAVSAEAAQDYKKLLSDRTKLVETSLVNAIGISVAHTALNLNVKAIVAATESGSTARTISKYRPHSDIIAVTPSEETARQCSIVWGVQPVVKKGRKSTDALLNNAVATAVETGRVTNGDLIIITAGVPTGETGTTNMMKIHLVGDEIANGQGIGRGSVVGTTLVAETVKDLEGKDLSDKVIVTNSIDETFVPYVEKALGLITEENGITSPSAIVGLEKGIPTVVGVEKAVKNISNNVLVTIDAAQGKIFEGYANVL
# In short: (§1)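 MRSA pyruvate kinase activity was measured by a previously described procedure. IC50 was calculated from triplicate 15-point titrations, or averaged over n such determinations. Where no IC50 was obtained, the value is % inhibition at the highest concentration tested.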
# [2] = tested on: Staphylococcus aureus; assay: Antimicrobial activity against Staphylococcus aureus ATCC 29213 after 24 hrs broth microdilution method; assay type: functional
# In short: (§2)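 MIC taken as the minimum concentration giving >98% growth inhibition of the named S. aureus strain (RN4220, ATCC 25923 or ATCC 29213). Values are single determinations or averages of n determinations. Vancomycin was run as control.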
# [3] = tested on: Staphylococcus aureus; assay: Antimicrobial activity against Staphylococcus aureus RN4220 after 24 hrs broth microdilution method; assay type: functional; in short: as §2
# [4] = molecular target: T2, Pyruvate kinase (Staphylococcus aureus (strain MRSA252)) (UniProt Q6GG09); assay: Inhibition of methicillin-resistant Staphylococcus aureus 252 pyruvate kinase at 10 uM by LDH assay; details: Staphylococcus aureus subsp. aureus MRSA252; in short: as §1
# T2 sequence (whole entry): T1 sequence (Q6GG09 whole entry)
# [5] = molecular target: Pyruvate kinase PKM (Homo sapiens) (UniProt P14618); assay: Inhibition of human pyruvate kinase M2 at 10 uM by LDH assay
# Chain of Pyruvate kinase PKM (Homo sapiens) (P14618 2-531 limits assumed): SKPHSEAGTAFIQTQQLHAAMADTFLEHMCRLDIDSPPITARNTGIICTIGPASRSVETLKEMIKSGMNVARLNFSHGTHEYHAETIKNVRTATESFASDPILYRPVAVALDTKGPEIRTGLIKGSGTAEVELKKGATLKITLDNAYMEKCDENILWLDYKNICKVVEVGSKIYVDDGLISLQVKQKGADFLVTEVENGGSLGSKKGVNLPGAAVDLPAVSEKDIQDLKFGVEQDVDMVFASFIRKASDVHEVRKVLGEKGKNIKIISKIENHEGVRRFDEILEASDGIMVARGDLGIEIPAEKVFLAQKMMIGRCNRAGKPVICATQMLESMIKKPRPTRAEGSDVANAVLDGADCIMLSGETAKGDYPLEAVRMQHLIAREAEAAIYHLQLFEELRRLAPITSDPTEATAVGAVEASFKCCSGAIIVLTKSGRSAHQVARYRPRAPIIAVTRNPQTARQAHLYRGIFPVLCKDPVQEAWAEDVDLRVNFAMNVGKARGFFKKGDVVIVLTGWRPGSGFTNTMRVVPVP
# In short: (§3)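 Selected compounds were tested against mammalian PK isoforms M1, M2, R and L at the highest concentration, 10 µM. Results are given as percent inhibition.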
# [6] = molecular target: Pyruvate kinase PKLR (Homo sapiens) (UniProt P30613); assay: Inhibition of human pyruvate kinase L at 10 uM by LDH assay; in short: as §3
# Chain of Pyruvate kinase PKLR (Homo sapiens) (P30613 whole entry, looked up): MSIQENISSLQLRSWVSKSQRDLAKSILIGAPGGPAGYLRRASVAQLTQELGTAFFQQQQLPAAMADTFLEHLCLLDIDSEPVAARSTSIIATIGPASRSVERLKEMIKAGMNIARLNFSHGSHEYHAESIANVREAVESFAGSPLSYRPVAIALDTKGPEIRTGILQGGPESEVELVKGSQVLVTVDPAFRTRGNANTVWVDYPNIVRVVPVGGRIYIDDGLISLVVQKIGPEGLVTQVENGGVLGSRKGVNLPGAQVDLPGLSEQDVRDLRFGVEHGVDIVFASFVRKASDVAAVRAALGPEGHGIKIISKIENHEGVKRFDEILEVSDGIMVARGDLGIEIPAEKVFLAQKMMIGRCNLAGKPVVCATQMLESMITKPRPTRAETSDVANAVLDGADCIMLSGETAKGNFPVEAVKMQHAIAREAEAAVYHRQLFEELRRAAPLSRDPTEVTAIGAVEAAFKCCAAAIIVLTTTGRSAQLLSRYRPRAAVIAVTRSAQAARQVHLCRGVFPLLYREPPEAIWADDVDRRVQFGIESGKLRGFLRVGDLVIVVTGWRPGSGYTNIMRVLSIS
# [7] = molecular target: Pyruvate kinase PKLR (Homo sapiens) (UniProt P30613); assay: Inhibition of human pyruvate kinase R at 10 uM by LDH assay; in short: as §3
# [8] = molecular target: Pyruvate kinase PKM (Homo sapiens) (UniProt P14618); assay: Inhibition of human pyruvate kinase M1 at 10 uM by LDH assay; in short: as §3
SMILES,IC50 [1] [nM],MIC>98 [2] [µg/mL],MIC>98 [3] [µg/mL],inhibition [4] [%],inhibition [5] [%],inhibition [6] [%],inhibition [7] [%],inhibition [8] [%]
CCOCOc1ccccc1C(=O)N/N=C(\C)c1cc2cc(Br)ccc2[nH]1,251,>64,,,,,,
COc1cc(O)c(C(=O)N/N=C(\C)c2cc3ccccc3[nH]2)cc1Br,324,,>161,,,,,
Cn1c(C=NNC(=O)c2cc(Br)ccc2O)cc2ccccc21 (mixture of isomers),3090,,>186,,,,,
C/C(=N\NC(=O)c1cc(Br)ccc1O)c1nc2ccccc2[nH]1,91,,>187,96.4,6.7,2.1,-1.4,7.6
C/C(=N\NC(=O)c1cc(Br)ccc1O)c1cc2c(F)c(F)ccc2[nH]1,24,,41,,,,,
C/C(=N\NC(=O)c1cc(Br)ccc1O)c1cc2cc(Br)ccc2[nH]1,49,,>226,72.2,8.3,6.8,10.7,21.6
C/C(=N\NC(=O)c1cc(C(C)C)cc(C(C)C)c1O)c1cc2ccccc2[nH]1,,,,40,,,,
COc1ccc2[nH]c(/C(C)=N/NC(=O)c3cc(Br)ccc3O)cc2c1,178,,>80,89.3,2.2,3.9,5.2,7.2
C/C(=N\NC(=O)c1cc(Br)ccc1O)c1cc2ccccc2[nH]1,85,,>186,98.1,4.3,-6.9,-8.7,4.6
C/C(=N\NC(=O)c1cccc(Br)c1)c1cc2ccccc2[nH]1,8150,,>178,,,,,
COc1ccc(Br)cc1C(=O)N/N=C(\C)c1cc2ccccc2[nH]1,182,,>193,83.4,16.1,27.2,31.9,29
CC(=NNC(=O)c1cc(Br)ccc1O)c1cc2cc(Cl)ccc2n1C (mixture of isomers),228,,1.3,92.3,3.7,5.7,6.9,14.8
C/C(=N\NC(=O)c1ccccn1)c1cc2ccccc2[nH]1,,,>139,15,,,,
CC(=NNC(=O)c1cc(Br)ccc1O)c1cc2ccc(Br)cc2n1C (mixture of isomers),17,,1,,,,,
O=C(N/N=C/c1cc2ccccc2[nH]1)c1cc(Br)ccc1O,863,,>179,89.9,-1.4,0.2,-0.5,-7.2
C/C(=N\NC(=O)c1cc(Br)ccc1O)c1cc2cc(Cl)ccc2[nH]1,52,,>81,80.1,4.6,0.1,2.4,4.4
CC/C(=N\NC(=O)c1cc(Br)ccc1O)c1cc2ccccc2[nH]1,126,,9.7,99.2,-2.4,3.6,4.8,6.6
COc1ccc(Br)cc1S(=O)(=O)N/N=C(\C)c1cc2c(F)c(F)ccc2[nH]1,,,,11,,,,
CC(=NNC(=O)c1cc(I)ccc1O)c1cc2ccccc2n1C (mixture of isomers),483,,5.4,94.2,-2,4.4,4.7,-5.3
COc1ccc2c(c1)cc(C(C)=NNC(=O)c1cc(Br)ccc1O)n2C (mixture of isomers),794,,10.4,71.3,,2.8,5.5,-2.8
CC/C(=N\NC(=O)c1cc(Br)ccc1O)c1cc2cc(Br)ccc2[nH]1,49,4,,,,,,
CC(=NNC(=O)c1cc(Br)ccc1O)c1cc2c(F)c(F)ccc2n1C (mixture of isomers),145,,2,,,,,
